NTR1 agonist: agonists of human NTR1, primary screen, imaging, U2OS cells, beta-arrestin-GFP, high content. NTR1-U2OS beta-arrestin-GFP spot imaging, agonist mode. hit rate 0.17% among 330,000. AID 493036, 2011. activation, % at 20 µM. Neurotensin receptor type 1 (Homo sapiens), P30989;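 active means activation at or above 40% of the spot to cytoplasm intensity ratio, with at least 20 cells analyzed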
Target sequence (P30989 whole entry, looked up): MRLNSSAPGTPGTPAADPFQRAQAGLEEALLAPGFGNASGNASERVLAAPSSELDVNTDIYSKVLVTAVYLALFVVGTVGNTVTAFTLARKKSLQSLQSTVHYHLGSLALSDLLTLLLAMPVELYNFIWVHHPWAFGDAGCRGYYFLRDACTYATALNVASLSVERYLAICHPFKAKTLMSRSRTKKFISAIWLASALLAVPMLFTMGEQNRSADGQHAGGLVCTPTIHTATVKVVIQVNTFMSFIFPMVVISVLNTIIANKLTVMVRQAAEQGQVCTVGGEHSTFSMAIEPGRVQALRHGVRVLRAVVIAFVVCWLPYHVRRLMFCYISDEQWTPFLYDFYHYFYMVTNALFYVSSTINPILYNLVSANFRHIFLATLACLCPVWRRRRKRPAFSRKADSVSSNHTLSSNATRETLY
TAAR1 agonist: human TAAR1 agonists, primary screen, Fluo-8 calcium fluorescence, CHO RD-HGA16 cells. hit rate 0.99% among 360,000. vehicle wells 0%, saturating PEA agonist 100%. activation, % at 3 µM. Trace amine-associated receptor 1 (Homo sapiens), Q96RJ0;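 active means activation above the mean activation of all test compounds in the run plus 3 SD, cut at about 38% in these data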
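System: CHO-derived RD-HGA16 cells with stable Gα16 and human TAAR1. Times: 17-24 h plating, Fluo-8 75 min 37 °C, 30 min RT. Measured by: calcium-sensitive Fluo-8 signal, excitation 470-495, emission 515-575 nm. Read-out basis: % activation relative to PEA EC100 response. Control set: DMSO and PEA EC100. Repeats: no replicates (n 1).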
OX1R antag-1: OX1R (HCRTR1) antagonists, primary screen, fluorescence, CHO/OX1R cells, Fluo-8 calcium, orexin A. Fluo-8 calcium fluorescence. inhibition, % at 5 µM. hit rate 0.43% among 330,000;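 active means inhibition above its plate's threshold, mean inhibition of all tested compounds on the plate plus 3 SD, cut at about 37% in these data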
OX1R antag-2: antagonists of human orexin 1 receptor (OX1R); Orexin/Hypocretin receptor type 1 (Homo sapiens), O43613; OX1R-expressing cells, FRET antagonist read-out; inhibition, % at 6.6 µM; hit rate 1.8% among 330,000; in the data active means inhibition mostly above about 38%, no sharp cut-off; inactive means mostly below about 40%
CHO parental Ca: ATP-evoked calcium signal inhibitors, parental CHO, primary screen, counter-screen for OX1R antagonist project, cell-based, fluorescence, Fluo-8 calcium dye; parental CHO-K1, ATP-induced calcium, Fluo-8 fluorescence; hit rate 0.63% among 330,000; inhibition, % at 5.6 µM;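 active means inhibition above that plate's mean sample inhibition plus 3 SD, cut at about 26% in these data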
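Material: parental CHO cells / Compound: single nominal dose of 5.6 µM per compound / Signal: Fluo-8 fluorescence / Replicates: singlicate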
TAAR1 antagonist: human TAAR1 antagonists, primary screen, Fluo-8 calcium fluorescence, CHO RD-HGA16 cells. Trace amine-associated receptor 1 (Homo sapiens), Q96RJ0. antagonist. hit rate 1.5% among 360,000. inhibition, % at 3 µM;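 active means inhibition above a per-plate cutoff, the mean inhibition of test compounds on that plate plus 3 SD, cut at about 49% in these data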
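Material: CHO RD-HGA16 cells bearing hTAAR1; compound dosing: one-point dosing, 3 µM nominal final; schedule: dye loading 75 min at 37 °C, then 30 min room temperature; measured by: calcium fluorescence with Fluo-8; control set: vehicle and agonist controls; replication: n of 1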
Hits are given with their value; i = inactive; nt = no result given. An excerpt weighted towards active compounds, which were near 4% of everything screened.

SMILES	NTR1 agonist	TAAR1 agonist	OX1R antag-1	OX1R antag-2	CHO parental Ca	TAAR1 antagonist
Cn1c(SCc2cccc([N+](=O)[O-])c2)nc2ccccc2c1=O	i	i	67.7	54.0	35.8	i
O=C1C(Cl)=C(NCCN2CCOCC2)C(=O)c2ccccc21	i	i	i	61	i	i
CCCCCC[N+](C)(C)CCSSCC[N+](C)(C)CCCCCC	i	i	i	i	i	i
O=C(COC(=O)c1ccccc1)Nc1ncc([N+](=O)[O-])s1	i	i	i	37	i	i
COC(=O)Cc1nnn2c1[C@H](C)[C@@H](OC)c1ccccc1-2	nt	i	nt	nt	nt	i
CCOc1cc(/C=C2\CN(C)C/C(=C\c3ccc(O)c(OCC)c3)C2=O)ccc1O	i	i	i	i	i	i
COC(=O)C1=C(C)N(C)C(=NCc2ccccc2C(F)(F)F)NC1CCc1ccccc1 (stereo not given)	nt	i	nt	nt	nt	i
Cn1c(CNC(=O)C(Cc2ccccc2)NC(=O)c2cccc(F)c2)cc(=O)n(C)c1=O (stereo not given)	i	i	i	i	i	i
Cc1ccc(OC(C)C(=O)N(C)Cc2ccccc2)c([N+](=O)[O-])n1 (stereo not given)	i	i	i	i	i	i
Cc1cc(CNC(=O)C(C)n2cc([N+](=O)[O-])cn2)c2ccccc2n1 (stereo not given)	i	i	i	69	i	i
O=C(Nc1ccc(Oc2ccccc2)cc1)C1CCN(c2c3c(nc4ncnn24)CCC3)CC1	i	i	36	i	49	57
COc1ccccc1-c1noc(CCC(=O)N2CCN(c3cc(C)ccc3C)CC2)n1	i	i	i	i	i	56
Cc1cc(N)n(Cc2ccc(Cl)cc2)n1	i	i	i	39	i	i
CSCCC(NC(=O)c1ccc([N+](=O)[O-])cc1Cl)C(=O)OC1CCCCC1=O (stereo not given)	i	i	i	67	i	i
COc1cc(C(C(=O)NC2CCCC2)N(Cc2ccco2)C(=O)c2snc(C(N)=O)c2N)cc(OC)c1OC (stereo not given)	i	i	i	i	i	i
O=C(COc1ccc2c3c(c(=O)oc2c1)CCCC3)NCc1ccccn1	i	i	i	i	i	i
O=C(NCc1cccc(F)c1)c1cccc2c1C(=O)c1ccc(N3CCCC3)cc1S2(=O)=O	i	nt	i	i	i	nt
O=C(Nc1ccccc1C(=O)OCC(=O)c1c[nH]c2ccccc12)c1ccco1	i	i	i	50	i	i
Cc1ccc(C)c(C(=O)COC(=O)c2nn(C)c(=O)c3ccccc23)c1	i	i	i	33	i	i
O=C(Nc1ccc(NC(=O)c2cccc([N+](=O)[O-])c2)cc1)c1cccc([N+](=O)[O-])c1	i	i	i	i	i	i
COc1ccccc1C(=O)N1CCN(C(=O)[C@@H](Cc2ccccc2)NC(=O)[C@H]2O[C@@H](n3ccc(N)nc3=O)[C@H](O)[C@@H]2O)CC1	nt	i	nt	nt	nt	i
COc1ccc2oc(C(=O)c3ccccc3)c(N)c2c1	i	i	i	64	i	i
COc1cc(Nc2ccccc2Cl)c([N+](=O)[O-])nc1[N+](=O)[O-]	i	i	i	41	i	i
CC(=O)Nc1cccc(C(=O)/C=C/c2ccc(F)cc2)c1	i	i	i	i	i	i
CON(C)C(=O)C(C)(C)CC#CCN(CC#Cc1ccccc1)S(=O)(=O)c1ccc(C)cc1	nt	i	nt	nt	nt	i
SMILES	NTR1 agonist	TAAR1 agonist	OX1R antag-1	OX1R antag-2	CHO parental Ca	TAAR1 antagonist
NC(CCc1ccccc1)c1csc(Nc2ccc(C(=O)NCCO)cc2)n1 (stereo not given)	nt	i	nt	nt	nt	i
CCCC(=O)Nc1ccc(Cl)c(NC(=O)c2cccnc2Cl)c1	i	38.8	i	i	i	i
O=C(Cn1ccc2cc(S(=O)(=O)N3CCCC3)ccc21)NCc1ccco1	i	i	i	i	i	i
CC(=O)Nc1ccc(S(=O)(=O)N(Cc2ccccc2)c2ccccc2)cc1	i	i	i	66.1	i	i
Cc1ccnc(NC(=O)c2cccc(NC(=O)c3ccc(Cl)c(Cl)c3)c2)c1	nt	i	nt	nt	nt	54.1
Cc1csc2c(N3CCN(C(=O)c4ccc(C(C)(C)C)cc4)CC3)ncnc12	i	i	i	i	37	i
CC(C(=O)Nc1nccs1)N1C(=O)c2ccccc2S1(=O)=O (stereo not given)	i	i	i	i	i	i
Cc1ccc2nc(NC(=O)c3ccc(Cl)s3)sc2c1	i	i	i	i	i	i
Cc1ccc2cc(C3C(C#N)=C(N)Oc4c3ccc3cccnc43)c(=O)[nH]c2c1 (stereo not given)	i	nt	i	45	i	nt
CCCC(=O)n1nc(-c2ccc(Cl)cc2)nc1SC	i	i	i	i	i	i
Brc1ccc(OCc2ccccc2)c(CNCc2ccncc2)c1	i	i	i	i	i	70
O=C(Nc1ncc(Cc2ccc(SC(F)F)cc2)s1)c1ccccc1	i	44.3	i	i	i	i
Cc1nc2c(-c3ccc(F)cc3)cnn2c2c1CCC2	i	i	i	54.5	i	i
CN(CC(=O)Nc1ccc(Cl)c(C(F)(F)F)c1)C(=O)c1cc(=O)c2ccccc2o1	i	45	i	i	i	i
O=C(CSc1nnc(Cn2nnc3ccccc32)o1)Nc1cccc(Cl)c1	i	i	i	i	i	i
COc1cccc(CNC(=O)[C@@H]2CCCN2C(=O)[C@H]2CCCCN2C(=O)c2cccc(OC)c2)c1	nt	i	nt	nt	nt	i
Cc1nn(C)c(C)c1CN(Cc1nc(CCC(C)C)no1)C(C)C	i	i	i	i	41	i
CCCCCCCCN1C(=O)[C@@H](CC(=O)NCc2cccc(C(F)(F)F)c2)C[C@@]2(C(=O)OC)C1=C[C@H](C1CCCC1)O[C@@H]2C	nt	i	nt	nt	nt	i
Nc1nc2c(C(=O)N3CCCC3)nnn2c2ccccc12	nt	i	nt	nt	nt	i
CC(=O)Nc1ccc(/C=C/c2nc3ccccc3o2)cc1	i	i	i	i	i	i
O=S(=O)(Nc1ccccc1Cl)c1ccc(NS(=O)(=O)c2cccs2)cc1	i	38	i	i	i	i
COCCN(CCOC)c1nc(-c2ccccc2)nc2ccccc12	i	i	nt	nt	nt	56
C/C(=N/NC(=O)c1cc2ccccc2cc1O)C1C(=O)c2ccccc2C1=O	i	i	i	65	i	i
Cc1ccc(N=Nc2c(=O)[nH]n3c(=O)cc(C)[nH]c23)cc1	i	i	i	55	i	i
COC(=O)c1cc2c(c3c4cc(OC)ccc4n(C(=O)c4ccccc4)c13)C(=O)N(C1CCCCC1)C2	nt	i	nt	nt	nt	i

High-throughput results as filed in PubChem.
